These results are taken from ChEMBL document CHEMBL3243966, “Synthesis of substituted 1-hydroxy-2-naphthanilides as potential cestodicidal agents” (J Med Chem, 1978).

In data set [1] the test system is Rodentolepis nana. In words: Cestodicidal activity against Hymenolepis nana infected in po dosed rat assessed as […] after 3 days. Format: functional. To be noted: 72 h, read-out: MED.
The test system of data set [2] is Rodentolepis nana. Description: Cestodicidal activity against Hymenolepis nana infected in rat assessed as reduction in 98 to 100% of worm load at 250 mg/kg, po after 3 days. Format: functional, organism-based. Details: dose 250 mg/kg. The procedure, abridged: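 Newly weaned male Freiburg-strain rats (25-30 g) infected orally with 200 viable H. nana ova; faecal ova-positive animals treated on day 15 after overnight fast. Single oral dose, starting at 250 mg/kg, then 100, 50, 13, 7.5 mg/kg; three treated, three untreated controls per group. Sacrificed day 3 post-treatment after fasting; small intestine worms collected and scored. Minimum effective dose: lowest giving score ≤10% of control.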

Data set [3] can be described thus: Cestodicidal activity against Hymenolepis diminuta infected in rat assessed as reduction in worm load at 10 mg/kg, po relative to control. Format: functional. Details: scale not given: the % may be the effect or the level left. The procedure, abridged: (§1)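 Single oral 10 mg/kg dose, with worm-load reduction as the read-out. H. diminuta was tested in rats; Taenia sp. was tested in naturally infected dogs.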

A further data set has as its system Taenia. In words: Cestodicidal activity against Taenia species infected in dog assessed as reduction in worm load at 10 mg/kg, po relative to control. Format: functional. Details: scale not given: the % may be the effect or the level left. The procedure, abridged:
as §1

Data set [4] relates to Rattus norvegicus. Description: Toxicity in rat at 5 g/kg, po. Format: organism-based. The settings on record: in vivo, 5000 mg/kg.
The subject of data set [5] is Rattus norvegicus. Description: Toxicity in rat at 5 g/kg, ip. The settings on record: in vivo, 5000 mg/kg. The data set is classed as organism-based.
For data set [6], the system named is Rattus norvegicus. Description: Toxicity in rat at 5 g/kg, po assessed as mortality. Format: organism-based. The settings on record: in vivo, 5000 mg/kg.
In data set [7] the test system is Rattus norvegicus. Description: Toxicity in rat at 5 g/kg, ip assessed as mortality. The settings on record: in vivo, 5000 mg/kg. Format: organism-based.
In data set [8] the test system is Rattus norvegicus. In words: Toxicity in rat infected with Hymenolepis nana at 1 g/kg. Format: organism-based. To be noted: in vivo, 1000 mg/kg. Put shortly:
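Young rats infected with H. nana received 1 g/kg, and tolerance was assessed.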

Data set [9] has as its system Mastomys natalensis. Description: Toxicity in po dosed natal multimammate mouse. To be noted: in vivo. The data set is classed as organism-based. Put shortly:
(§2)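 Acute toxicity study in Mastomys natalensis and dogs, with the compound given orally or intraperitoneally.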

Data set [10] deals with Mastomys natalensis. Description: Toxicity in ip dosed natal multimammate mouse. The settings on record: in vivo. Format: organism-based. Put shortly: as §2
In data set [11] the test system is Canis familiaris. Description: Toxicity in po dosed dog. The data set is classed as organism-based, Canis lupus familiaris. To be noted: in vivo. Put shortly: as §2
Data set [12] has as its system Canis familiaris. In words: Toxicity in ip dosed dog. Format: organism-based, Canis lupus familiaris. To be noted: in vivo. Put shortly:
as §2

The source made the active and inactive calls. No cut-off for these calls is given here.

As for `O=C(Nc1ccc([N+](=O)[O-])cc1Cl)c1cc(Br)c2ccccc2c1O`, the minimal effective dose in the data set with Rodentolepis nana [1] amounted to 13 mg/kg.
As for `O=c1oc2c(cc(Br)c3ccccc32)c(=O)n1-c1ccc([N+](=O)[O-])cc1Cl`, the outcome in the data set on Rodentolepis nana [2] was inactive.
Take `CC1CCCN(c2ccc(NC(=O)c3ccc4ccccc4c3O)cc2[N+](=O)[O-])C1` (stereo not given): the result with Rodentolepis nana [2] was inactive.
For `O=c1c2cc(Br)c3ccccc3c2oc(=S)n1-c1ccc([N+](=O)[O-])cc1`, in the data set on Rodentolepis nana [2], the outcome was inactive.
For `O=c1c2ccc3ccccc3c2oc(=S)n1-c1ccc(Cl)c([N+](=O)[O-])c1`, in the data set on Rodentolepis nana [2], the outcome was inactive.
The same measure, in the same setting: to `O=c1oc2c(ccc3ccccc32)c(=O)n1-c1ccc(Cl)cc1Cl` belongs “inactive”.
On the same count and under the same terms, the result for `Nc1ccc(NC(=O)c2ccc3ccccc3c2O)c(Cl)c1` reads “inactive”.
With `O=C(Nc1ccc([N+](=O)[O-])cc1Cl)c1cc(Cl)ccc1O` [NICLOSAMIDE], the minimal effective dose in the data set with Rodentolepis nana [1] worked out at 50 mg/kg.
`O=C(Nc1ccc(N2CCOCC2)c([N+](=O)[O-])c1)c1ccc2ccccc2c1O`: in the data set on Rodentolepis nana [2], the outcome was inactive.
The same measure, in the same setting: to `CN1CCN(c2ccc(NC(=O)c3ccc4ccccc4c3O)cc2[N+](=O)[O-])CC1` belongs “inactive”.
Turning to `O=c1c2ccc3ccccc3c2oc(=S)n1-c1ccc(Cl)cc1Cl`, the outcome in the data set on Rodentolepis nana [2] was inactive.
On the same count and under the same terms, the result for `O=c1c2ccc3ccccc3c2oc(=S)n1-c1ccc([N+](=O)[O-])cc1Cl` reads “inactive”; that for `Nc1ccccc1NC(=O)c1cc(Br)c2ccccc2c1O`, “inactive”.
Consider `O=C(Nc1ccc(N2CCN(c3ccccc3)CC2)c([N+](=O)[O-])c1)c1ccc2ccccc2c1O`, for which the outcome in the data set with Rodentolepis nana [2] was inactive.
On to `O=c1oc2c(cc(Br)c3ccccc32)c(=O)n1-c1ccc(Cl)cc1[N+](=O)[O-]`, for which the outcome with Rodentolepis nana [2] was inactive.
As for `CC1CCN(c2ccc(NC(=O)c3ccc4ccccc4c3O)cc2[N+](=O)[O-])CC1`, in the data set with Rodentolepis nana [2], the result was inactive.
As to `O=C(Nc1ccc(N=C=S)cc1Cl)c1ccc2ccccc2c1O`, in the data set on Rodentolepis nana [1], the minimal effective dose turned out to be 7.5 mg/kg. Further, the Activity is recorded as 100% in [3]; 100% with Taenia; “Non-toxic” in the data set on Rattus norvegicus [4]; “Non-toxic” in the data set with Rattus norvegicus [5]; “Non-toxic” with Rattus norvegicus [6]; “Non-toxic” in the data set on Rattus norvegicus [7]. For the same compound, the Activity entry in the data set with Rattus norvegicus [8], in the data set with Mastomys natalensis [9], with Mastomys natalensis [10], in the data set with Canis familiaris [11] and in the data set with Canis familiaris [12] was “Non-toxic” throughout.
For the compound `O=C(Nc1ccc(N2CCCC2)c([N+](=O)[O-])c1)c1ccc2ccccc2c1O`, the result in the data set with Rodentolepis nana [2] was inactive.
Take `O=C(Nc1ccc(Cl)cc1Cl)c1ccc2ccccc2c1O`: the outcome with Rodentolepis nana [2] was inactive.
`O=c1c2ccc3ccccc3c2oc(=S)n1-c1ccc(Cl)cc1[N+](=O)[O-]`: in the data set on Rodentolepis nana [2], the outcome was inactive.
On to `O=C(Nc1ccc(N=C=S)cc1Cl)c1cc(Br)c2ccccc2c1O`, for which, in the data set with Rodentolepis nana [1], the minimal effective dose came out at 250 mg/kg.
In the case of `Nc1ccc(NC(=O)c2cc(Br)c3ccccc3c2O)cc1`, in the data set on Rodentolepis nana [2], the result was inactive.
On the same count and under the same terms, to `O=C(Nc1ccc(Cl)cc1[N+](=O)[O-])c1ccc2ccccc2c1O` belongs “inactive”.
Still for that read-out and setting: to `O=C(Nc1ccc([N+](=O)[O-])cc1Cl)c1ccc2ccccc2c1O` belongs “inactive”; to `O=c1c2cc(Br)c3ccccc3c2oc(=S)n1-c1ccc([N+](=O)[O-])cc1Cl`, “inactive”; to `Nc1ccc(NC(=O)c2ccc3ccccc3c2O)cc1`, “inactive”.
The same measure, in the same setting: to `O=c1oc2c(ccc3ccccc32)c(=O)n1-c1ccccc1[N+](=O)[O-]` belongs “inactive”.
Take `O=C(Nc1ccc(N=C=S)cc1)c1ccc2ccccc2c1O`: the minimal effective dose in the data set on Rodentolepis nana [1] was 100 mg/kg.
Take `Nc1cc(NC(=O)c2ccc3ccccc3c2O)ccc1Cl`: in the data set with Rodentolepis nana [2], the result was inactive.
The same measure, in the same setting: the result for `O=C(Nc1ccc([N+](=O)[O-])cc1)c1ccc2ccccc2c1O` reads “inactive”; that for `O=C(Nc1ccc(Cl)c([N+](=O)[O-])c1)c1ccc2ccccc2c1O`, “inactive”; that for `O=c1c2ccc3ccccc3c2oc(=S)n1-c1ccccc1[N+](=O)[O-]`, “inactive”.
Still for that read-out and setting: to `Nc1ccc(NC(=O)c2cc(Br)c3ccccc3c2O)c(Cl)c1` belongs “inactive”; to `O=C(Nc1ccccc1[N+](=O)[O-])c1ccc2ccccc2c1O`, “inactive”.
Same read-out and setting: the result for `O=c1c2cc(Br)c3ccccc3c2oc(=S)n1-c1ccccc1[N+](=O)[O-]` reads “inactive”; that for `O=c1c2cc(Br)c3ccccc3c2oc(=S)n1-c1ccc(Cl)cc1[N+](=O)[O-]`, “inactive”; that for `O=c1oc2c(cc(Br)c3ccccc32)c(=O)n1-c1ccc(Cl)cc1Cl`, “inactive”.
With `O=C(Nc1ccc([N+](=O)[O-])cc1)c1cc(Br)c2ccccc2c1O`, the minimal effective dose in the data set with Rodentolepis nana [1] is 100 mg/kg.
`O=C(Nc1ccc(N2CCCCC2)c([N+](=O)[O-])c1)c1ccc2ccccc2c1O`: the outcome with Rodentolepis nana [2] was inactive.
The same measure, in the same setting: the result for `O=c1oc2c(ccc3ccccc32)c(=O)n1-c1ccc([N+](=O)[O-])cc1` reads “inactive”; that for `Nc1cc(Cl)ccc1NC(=O)c1ccc2ccccc2c1O`, “inactive”.
Same read-out and setting: to `O=c1c2ccc3ccccc3c2oc(=S)n1-c1ccc([N+](=O)[O-])cc1` belongs “inactive”.
On to `O=C(Nc1ccc(Cl)cc1Cl)c1cc(Br)c2ccccc2c1O`, for which, in the data set with Rodentolepis nana [1], the minimal effective dose came to 50 mg/kg.
`O=c1oc2c(ccc3ccccc32)c(=O)n1-c1ccc(Cl)c([N+](=O)[O-])c1`: the result with Rodentolepis nana [2] was inactive.
As to `O=C(Nc1ccccc1[N+](=O)[O-])c1ccc2c(Br)cccc2c1O`, in the data set with Rodentolepis nana [1], the minimal effective dose is 250 mg/kg.
`Nc1ccccc1NC(=O)c1ccc2ccccc2c1O`: the outcome in the data set on Rodentolepis nana [2] was inactive.
As for `O=c1oc2c(ccc3ccccc32)c(=O)n1-c1ccc([N+](=O)[O-])cc1Cl`, in the data set with Rodentolepis nana [2], the outcome was inactive.
As for `O=C(Nc1ccc(Cl)cc1[N+](=O)[O-])c1cc(Br)c2ccccc2c1O`, in the data set on Rodentolepis nana [1], the minimal effective dose is 250 mg/kg.
Same read-out and setting: to `O=C(Nc1ccc(Cl)c(N=C=S)c1)c1cc(Br)c2ccccc2c1O` belongs 100 mg/kg.
